Measured values: paper PMC4855275 (Experimental & Molecular Medicine, 2016)
Entries after “also recorded” stand apart in the source; their conditions may differ.

Experiments:
full-length PAK1 = full-length PAK1 (Homo sapiens, UniProt Q13153); test: In vitro inhibition of PAK family members, PAK1; format: biochemical; settings: 40 μM, with Cdc42•GTP
[1] = molecular target: myc-PAK1 (pT423) in HeLa cells (Homo sapiens, UniProt Q13153); test: Sorbitol-induced PAK1 autophosphorylation in cells; format: cell-based; settings: 20 μM for 2 h, then 0.4 M sorbitol
In short: (§1)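 HeLa transfected (Lipofectamine, 24 h) with 2 μg myc-PAK1 or myc-PAK3 cDNA. Cells exposed to test compound 2 h, then 0.4 M sorbitol 0.5 h; lysed in HEPES/Triton buffer with NaF and vanadate. Immunoblotted with anti-phospho-group I PAK antibody (PAK1 T423; PAK3 T421); myc-PAK levels by anti-Myc; chemiluminescent detection; ≥3 experiments.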

[2] = molecular target: Cdc42–PBD interaction (PBD of PAK1) (Homo sapiens, UniProt Q13153); test: ELISA of the Cdc42–PBD interaction; format: binding
In short: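 Wells coated overnight at 4 °C with His-tagged PAK1 PBD (1 μg ml⁻¹) in carbonate–bicarbonate buffer, pH 9.6; TBS-T washes. GST-Cdc42 loaded with GTPγS (0.5 h, RT), then GST-Cdc42(GTPγS) (100 ng ml⁻¹) with test compound for 0.5 h RT and 1 h 37 °C. Bound Cdc42 detected with HRP-anti-GST (200 ng ml⁻¹, 1 h, 37 °C) and ABTS (pH 5.6, 15–30 min); stopped with 1% SDS; A405.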

HeLa cells = test: Cell viability / cytotoxicity; format: cell-based; settings: for Light-induced cytotoxicity: during FRET analysis
In short: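 HeLa seeded at 2 × 10⁵ cells per ml. Test compound at 20 μM final for 2, 4, 6, 8 or 12 h at 37 °C. WST-8 then added (10% v/v final) for 2 h at 37 °C; absorbance read at 450 nm.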

Cdc42–PBD interaction = Cdc42–PBD interaction (Homo sapiens, UniProt Q13153); test: SPR of Cdc42•GTP binding to immobilized PBD in presence of compound; settings: 10 µM compound
[3] = tested on: R1K3 (PAK1 CD replaced by PAK3 CD) in HeLa cells; test: CD-swapping experiment, R1K3; format: cell-based; settings: 20 μM for 2 h, then 0.4 M sorbitol
Wt-PAK1 (full-length) = settings: reported; ref [11], [12]; cited from earlier work
PAK1^T423E [4] = molecular target: T1, PAK1^T423E (Homo sapiens, UniProt Q13153, T423E); settings: reported; ref [11], [12]; cited from earlier work
PBD-LL (H83L/H86L) = PBD-LL (H83L/H86L) (Homo sapiens, UniProt Q13153, H83L/H86L); test: SPR binding to mutated PBD; settings: 100 μM compound
In short: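 GST-tagged wild-type or H83L/H86L PAK1 PBD was expressed in E. coli, purified on glutathione-Sepharose, and amine-coupled to CM5 chips (~10 000 RU), with GST as control. Test compound (100 μM) was flowed at 20 μl min⁻¹, 25 °C, in 10 mM HEPES, 150 mM NaCl, 0.005% P20, 0.4% DMSO, pH 7.4. Sensorgrams were representative of ≥3 independent experiments.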

PBD of PAK1 (Wt-PBD) = PBD of PAK1 (Wt-PBD) (Homo sapiens, UniProt Q13153); test: SPR binding to immobilized GST-PBD; settings: Kd for the compound–PBD interaction, 25 °C, 1:1 Langmuir model
In short: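 GST (reference) and wild-type GST-PBD amine-coupled to CM5 chips at about 10 000 RU. Runs at 25 °C in 10 mM HEPES, 150 mM NaCl, 0.005% P20, 0.4% DMSO, pH 7.4. Test compound injected at 12.5, 25, 50 or 100 μM, 20 μl min⁻¹. Kd taken as kd/ka from a 1:1 Langmuir fit. At least three independent experiments.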

[5] = molecular target: PAK1^T423E/LL (H83L/H86L) (Homo sapiens, UniProt Q13153, H83L/H86L/T423E); test: In vitro kinase assay with LL mutant of active PAK1; format: biochemical; settings: 40 μM, 0.5 h
In short: (§2)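 Preincubated with test compound or DMSO 0.5 h, 30 °C, then 5 μCi [γ-³²P]ATP 0.5 h, 30 °C. 15% SDS-PAGE; MBP phosphorylation read by autoradiography; total MBP immunoblot as loading control; ≥3 experiments.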

pMEK1^S298 in 293T cells = test: MEK1 S298 phosphorylation downstream of PAK1; format: cell-based; settings: 293T cells with myc-PAK1 and GFP-V12Cdc42, 20 μM, 2 h
In short: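 293T co-transfected with myc-PAK1 and GFP-V12Cdc42. After 24 h, test compound at 20 μM for 2 h. Lysates immunoblotted for pPAK1 T423 and pMEK S298; expressed proteins checked with anti-Myc and anti-GFP. Membranes blocked in 3% BSA/TBS-T, primary antibody 1 h RT, HRP secondary, chemiluminescence. At least three independent experiments.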

[6] = molecular target: YFP-PBD and CFP-V12Cdc42 fusion proteins in HeLa cells (Homo sapiens, UniProt Q13153); test: FRET analysis of V12Cdc42–PBD interaction in cells; format: cell-based; settings: 20 μM, 1.5 h
In short: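 HeLa on poly-L-lysine-coated coverslips transfected with YFP-PBD and CFP-V12Cdc42 plasmids. At 12 h post-transfection, DMSO or 20 μM test compound applied and imaged over 1.5 h (ex 433 nm; em 475 nm CFP, 530 nm FRET). Background-subtracted FRET/CFP ratio used as efficiency, normalised to time zero = 1; 16 cells per compound.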

full-length PAK3 = full-length PAK3 (Homo sapiens, UniProt O75914); test: In vitro inhibition of PAK family members, PAK3; format: biochemical; settings: 40 μM, with Cdc42•GTP
[7] = molecular target: myc-PAK3 (pT421) in HeLa cells (Homo sapiens, UniProt O75914); test: Sorbitol-induced PAK3 autophosphorylation in cells; format: cell-based; settings: 20 μM for 2 h, then 0.4 M sorbitol
In short: as §1

PAK1^T423E [8] = molecular target: T1, PAK1^T423E; test: In vitro PAK1 assay with active PAK1; format: biochemical; settings: 0.5 h; 40 μM in Figure 3c
In short: as §2

full-length PAK1, sequence (Q13153 whole entry): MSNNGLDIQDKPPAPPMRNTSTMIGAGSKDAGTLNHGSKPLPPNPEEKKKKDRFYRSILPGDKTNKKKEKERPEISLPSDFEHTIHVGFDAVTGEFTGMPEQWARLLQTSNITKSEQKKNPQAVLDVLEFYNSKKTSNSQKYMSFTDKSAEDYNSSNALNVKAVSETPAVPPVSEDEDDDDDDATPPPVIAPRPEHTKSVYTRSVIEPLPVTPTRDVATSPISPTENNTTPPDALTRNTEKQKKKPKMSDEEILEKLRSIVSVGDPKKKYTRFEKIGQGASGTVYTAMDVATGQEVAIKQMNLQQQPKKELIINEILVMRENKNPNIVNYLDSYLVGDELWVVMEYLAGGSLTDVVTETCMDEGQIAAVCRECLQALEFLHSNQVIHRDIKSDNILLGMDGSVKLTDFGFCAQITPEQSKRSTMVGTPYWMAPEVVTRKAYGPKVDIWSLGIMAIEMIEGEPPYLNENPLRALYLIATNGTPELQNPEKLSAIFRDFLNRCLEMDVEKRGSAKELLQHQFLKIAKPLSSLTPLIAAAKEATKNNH
myc-PAK1 (pT423) in HeLa cells, sequence (Q13153 whole entry): as above
Cdc42–PBD interaction (PBD of PAK1), sequence (Q13153 67-150): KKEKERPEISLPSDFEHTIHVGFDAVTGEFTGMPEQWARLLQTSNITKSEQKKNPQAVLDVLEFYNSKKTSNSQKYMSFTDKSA
myc-PAK3 (pT421) in HeLa cells, sequence (O75914 1-544 isoform O75914-2): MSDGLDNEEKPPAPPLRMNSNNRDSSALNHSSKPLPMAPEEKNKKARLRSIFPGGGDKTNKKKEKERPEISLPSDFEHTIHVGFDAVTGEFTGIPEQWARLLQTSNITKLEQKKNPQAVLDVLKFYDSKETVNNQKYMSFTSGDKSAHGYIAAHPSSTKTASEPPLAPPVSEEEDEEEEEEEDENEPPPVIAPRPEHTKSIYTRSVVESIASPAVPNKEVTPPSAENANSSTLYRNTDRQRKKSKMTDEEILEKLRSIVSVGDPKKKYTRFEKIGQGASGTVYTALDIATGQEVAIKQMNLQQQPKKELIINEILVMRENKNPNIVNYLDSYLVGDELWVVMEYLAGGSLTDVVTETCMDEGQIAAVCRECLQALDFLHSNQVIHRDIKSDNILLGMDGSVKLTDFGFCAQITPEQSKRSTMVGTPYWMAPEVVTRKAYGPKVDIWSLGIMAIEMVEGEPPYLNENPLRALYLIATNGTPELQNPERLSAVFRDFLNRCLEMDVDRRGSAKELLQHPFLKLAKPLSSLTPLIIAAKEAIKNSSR
T1 sequence (Q13153 whole entry T423E): as the sequence (Q13153 whole entry) above, with T423E counted along it
PBD-LL (H83L/H86L), sequence (Q13153 67-150 H83L/H86L): as the sequence (Q13153 67-150) above, with H17L, H20L counted along it
PBD of PAK1 (Wt-PBD), sequence (Q13153 67-150): as the sequence (Q13153 67-150) above
Cdc42–PBD interaction, sequence (Q13153 67-150): as above
full-length PAK3, sequence (O75914 1-544 isoform O75914-2): as the sequence (O75914 1-544 isoform O75914-2) above
PAK1^T423E/LL (H83L/H86L), sequence (Q13153 whole entry H83L/H86L/T423E): as the sequence (Q13153 whole entry) above, with H83L, H86L, T423E counted along it
YFP-PBD and CFP-V12Cdc42 fusion proteins in HeLa cells, sequence (Q13153 67-150): as the sequence (Q13153 67-150) above

| Structure (SMILES) | Inhibition of full-length PAK1 (MBP phosphorylation) (full-length PAK1) | PAK1 autophosphorylation (pT423) [1] | Inhibitory activity on the Cdc42–PBD interaction [2] | Light-induced cytotoxicity (HeLa cells) | Interference with the Cdc42–PBD interaction (Cdc42–PBD interaction) | Inhibition of sorbitol-activated R1K3 [3] | Binding affinity to PBD-LL compared with Wt-PBD (PBD-LL (H83L/H86L)) | Kd (PBD of PAK1 (Wt-PBD)) [µM] | also measured |
| --- | --- | --- | --- | --- | --- | --- | --- | --- | --- |
| O=C1C=C(Br)C(=O)c2ccccc21 [compound 13, 2-Bromo-1,4-NQ] | selective inhibition of PAK1 | only weakly suppressed | high inhibitory activities | light-induced cytotoxicity | effectively interfered with the Cdc42–PBD interaction | – | – | – | – |
| O=C1C=C(Cl)C(=O)c2ccccc21 [compound 14, 2-Chloro-1,4-NQ] | selective inhibition of PAK1 | greatly suppressed; also recorded: almost completely inhibited | high inhibitory activities | light-induced cytotoxicity | effectively interfered with the Cdc42–PBD interaction | almost completely inhibited | – | – | – |
| Oc1ccc2ccccc2c1SSc1c(O)ccc2ccccc12 [IPA-3, 2,2′-dihydroxy-1,10-dinaphthyldisulfide] | – | – | – | – | – | – | – | – | Inhibition of Cdc42-dependent activation of wild-type group I PAKs (Wt-PAK1 (full-length)): effectively inhibit; Susceptibility of PAK1^T423E to inhibition (PAK1^T423E [4]): not susceptible to inhibition |
| COC(=O)C1=CC(=O)c2ccccc2C1=O [compound 8, 2-methoxycarbonyl-1,4-naphthoquinone] | – | – | high inhibitory activities | – | – | – | significantly reduced (to approximately half of those for Wt-PBD binding) | < 7 | – |
| O=C1C=CC(=O)c2ccccc21 [compound 7, 1,4-naphthoquinone] | suppressed the activities of both PAK1 and PAK3 to a similar degree | greatly suppressed; also recorded: almost completely inhibited | – | – | – | almost completely inhibited | significantly reduced (to approximately half of those for Wt-PBD binding) | < 7 | Inhibitory effect on PAK1^T423E/LL [5]: little inhibitory effect; pMEK1^S298 levels (pMEK1^S298 in 293T cells): markedly decreased; FRET efficiency [6]: decreased; Inhibition of full-length PAK3 (MBP phosphorylation) (full-length PAK3): suppressed the activities of both PAK1 and PAK3 to a similar degree; PAK3 autophosphorylation (pT421) [7]: greatly suppressed; also recorded: specifically inhibited; Cytotoxicity (HeLa cells; HeLa cells, 20 μM): no significant cytotoxicity; MBP phosphorylation by PAK1^T423E (PAK1^T423E [8]): markedly suppressed |
